Assay results reported in ChEMBL document CHEMBL1127616, “Synthesis, structural characterization, and antitumor properties of a novel class of large-ring platinum(II) chelate complexes incorporating the cis-1,4-diaminocyclohexane ligand in a unique locked boat conformation” (J Med Chem, 1994).

Columns and labels:
Mus musculus [1] = experiment: Tested for the ratio of treated and control tumor to reach 750 mg against murine solid tumor M5076 sarcoma 9.0 mg/kg per injection; format: functional, organism-based
Method in brief: (§1)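 Solid tumor growth delay assay; B16 melanoma and M5076 sarcoma were run in B6C3F1 (C57BL/6 × C3HF1) mice of 18–22 g. Tumor fragments were implanted SC on day 0, then drug in 0.9% saline was given IP on days 1, 5, 9 or days 3, 7, 11, mg/kg per injection. T − C is the difference in days for treated and control tumors to reach 750 mg. Net log cell kill is tumor burden reduction during therapy. Cured mice were excluded.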

L1210 [2] = experiment: Tested for the ratio of treated and control against solid tumor murine L1210 Pt-resistant leukemia 6.0 mg/kg per injection; T/C; format: functional, organism-based; conditions: Mus musculus
Method in brief: (§2)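 Murine leukemia life span assay in CD2F1 (Balb/c × DBA/2F1) mice, 18–22 g, randomized, with IP tumor cell inoculation on day 0. Depending on the model, the inoculum was 1 × 10^4 cells with IP dosing on days 3, 7 and 11, or 1 × 10^6 cells with IP dosing on days 1, 5 and 9. Drug was given in 0.9% saline, mg/kg per injection, by average cage weight. Read-outs were median day of death and %T/C. Mice alive 60 days after treatment counted as cured and were excluded.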

[3] = test system: M5076 sarcoma (Mus musculus); experiment: Tested for the ratio of treated and control tumor to reach 750 mg against murine solid tumor M5076 sarcoma 4.0 mg/kg per injection
L1210 [4] = experiment: Tested for in vivo weight change against murine L1210 leukemia at the dose of 5.0 mg/kg per injection in experiment 2; format: functional, organism-based; conditions: Mus musculus
Method in brief: (§3)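 Leukemia life-span assays used CD2F1 (Balb/c × DBA/2F1) mice weighing 18–22 g. Cells were inoculated IP on day 0, and compounds in 0.9% saline were given IP, dosed by average cage weight. Weight change is the difference in mean group weight between the last and first treatment days.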

Mus musculus [5] = experiment: Tested for median life span against solid tumor P388 leukemia at 10 mg/kg per injection; format: functional, organism-based; method in brief: as §2
L1210 [6] = experiment: Tested for the ratio of number of survivors / total number after 60 days at the dose of 4.0 mg/kg per injection against murine leukemia L1210 experiment 1; format: functional, organism-based; conditions: Mus musculus
Method in brief: (§4)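 CD2F1 (Balb/c × DBA/2F1) mice, 18–22 g, randomized and inoculated IP with counted leukemia cells on day 0, then re-randomized. Three IP treatments, dissolved in 0.9% saline and dosed on average cage weight, with dose in mg/kg per injection across a full toxic-to-ineffective range. Median life span and %T/C were recorded. Survivors at 60 days were counted as cured and excluded from %T/C.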

Mus musculus [7] = experiment: Tested for the ratio of treated and control against solid tumor murine P388 Pt-resistant leukemia 10 mg/kg per injection; T/C; format: functional, organism-based; method in brief: as §2
Mus musculus [8] = experiment: Tested for the ratio of number of survivors / total number after 60 days at the dose of 5.0 mg/kg per injection against murine leukemia P388; format: functional, organism-based; method in brief: as §4
L1210 [9] = experiment: Tested for median life span against solid tumor L1210 leukemia at 4.0 mg/kg per injection in experiment 1; format: functional, organism-based; conditions: Mus musculus
Method in brief: (§5)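 CD2F1 mice weighing 18–22 g were inoculated IP with leukemia cells on day 0. Compounds in 0.9% saline were given IP in three injections, dosed by average cage weight, over a dose range from toxic to ineffective. Median life span was recorded, with cause of death assessed at necropsy and 60-day survivors counted as cured.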

M5076 = experiment: Tested for net cell kill tumor burden reduction during therapy at the dose 9.0 mg/kg in M5076 sarcoma; format: functional, organism-based; parameters: dose 9 mg/kg; conditions: Mus musculus; method in brief: as §1
L1210 [10] = experiment: Tested for in vivo weight change against murine L1210 leukemia at the dose of 4.0 mg/kg per injection in experiment 1; format: functional, organism-based; conditions: Mus musculus; method in brief: as §3
L1210 [11] = experiment: Tested for the ratio of number of survivors / total number after 60 days at the dose of 4.0 mg/kg per injection against murine L1210 Pt-resistant leukemia in experiment 1; format: functional, organism-based; conditions: Mus musculus; method in brief: as §4
Mus musculus [12] = experiment: Tested for median life span against solid tumor P388 Pt-resistant leukemia at 10 mg/kg per injection; format: functional, organism-based; method in brief: as §5
L1210 [13] = experiment: Tested for the ratio of treated and control against solid tumor murine L1210 leukemia 4.0 mg/kg per injection in experiment 1; T/C; format: functional, organism-based; conditions: Mus musculus; method in brief: as §2
Mus musculus [14] = experiment: Tested for the ratio of number of survivors / total number after 60 days at the dose of 10 mg/kg per injection against murine leukemia P388; format: functional, organism-based; method in brief: as §4
L1210 [15] = experiment: Tested for median life span against solid tumor L1210 Pt-resistant leukemia at 1.5 mg/kg per injection in experiment 1; format: functional, organism-based; conditions: Mus musculus; method in brief: as §5
L1210 [16] = experiment: Tested for the ratio of number of survivors / total number after 60 days at the dose of 1.5 mg/kg per injection against murine leukemia L1210 experiment 1; format: functional, organism-based; conditions: Mus musculus; method in brief: as §4
Mus musculus [17] = experiment: Tested for net cell kill tumor burden reduction during therapy at the dose 4.0 mg/kg in B16 melanoma; format: functional, organism-based; parameters: dose 4 mg/kg; method in brief: as §1
Mus musculus [18] = experiment: Tested for median life span against solid tumor P388 Pt-resistant leukemia at 3.7 mg/kg per injection; format: functional, organism-based; method in brief: as §2
Mus musculus [19] = experiment: Tested for the ratio of number of survivors / total number after 60 days at the dose of 3.7 mg/kg per injection against murine leukemia P388 experiment 2; format: functional, organism-based; method in brief: as §4
L1210 [20] = experiment: Tested for the ratio of number of survivors / total number after 60 days at the dose of 2.5 mg/kg per injection against murine leukemia L1210 experiment 2; format: functional, organism-based; conditions: Mus musculus; method in brief: as §4
Mus musculus [21] = experiment: Tested for in vivo weight change against murine P388 leukemia at the dose of 3.7 mg/kg per injection in experiment 2; format: functional, organism-based; method in brief: as §3
L1210 [22] = experiment: Tested for median life span against solid tumor L1210 leukemia at 3.0 mg/kg per injection in experiment 1; format: functional, organism-based; conditions: Mus musculus; method in brief: as §5
L1210 [23] = experiment: Tested for in vivo weight change against murine L1210 Pt-resistant leukemia at the dose of 3.0 mg/kg per injection in experiment 1; format: functional, organism-based; conditions: Mus musculus; method in brief: as §3
L1210 [24] = experiment: Tested for in vivo weight change against murine L1210 Pt-resistant leukemia at the dose of 1.5 mg/kg per injection in experiment 1; format: functional, organism-based; conditions: Mus musculus; method in brief: as §3
Mus musculus [25] = experiment: Tested for median life span against solid tumor P388 leukemia at 3.7 mg/kg per injection in experiment 2; format: functional, organism-based; method in brief: as §2
L1210 [26] = experiment: Tested for median life span against solid tumor L1210 Pt-resistant leukemia at 1.6 mg/kg per injection in experiment 2; format: functional, organism-based; conditions: Mus musculus; method in brief: as §5
L1210 [27] = experiment: Tested for the ratio of treated and control against solid tumor murine L1210 Pt-resistant leukemia 1.5 mg/kg per injection in experiment 1; T/C; format: functional, organism-based; conditions: Mus musculus; method in brief: as §2
L1210 [28] = experiment: Tested for in vivo weight change against murine L1210 leukemia at the dose of 1.6 mg/kg per injection in experiment 2; format: functional, organism-based; conditions: Mus musculus; method in brief: as §3
L1210 [29] = experiment: Tested for the ratio of number of survivors / total number after 60 days at the dose of 1.6 mg/kg per injection against murine leukemia L1210 experiment 2; format: functional, organism-based; conditions: Mus musculus; method in brief: as §4
L1210 [30] = experiment: Tested for in vivo weight change against murine L1210 leukemia at the dose of 2.5 mg/kg per injection in experiment 2; format: functional, organism-based; conditions: Mus musculus; method in brief: as §3
Mus musculus [31] = experiment: Tested for the ratio of treated and control against solid tumor murine P388 leukemia 3.7 mg/kg per injection in experiment 2; T/C; format: functional, organism-based; method in brief: as §2
L1210 [32] = experiment: Tested for median life span against solid tumor L1210 leukemia at 2.5 mg/kg per injection in experiment 2; format: functional, organism-based; conditions: Mus musculus; method in brief: as §5
L1210 [33] = experiment: Tested for the ratio of number of survivors / total number after 60 days at the dose of 3.0 mg/kg per injection against murine leukemia L1210 experiment 1; format: functional, organism-based; conditions: Mus musculus; method in brief: as §4
L1210 [34] = experiment: Tested for in vivo weight change against murine L1210 Pt-resistant leukemia at the dose of 1.6 mg/kg per injection in experiment 2; format: functional, organism-based; conditions: Mus musculus; method in brief: as §3

Q: How did the T-C (Mus musculus [1]) turn out when CISPLATIN was run?
A: The T-C was 15.9 days.

Q: What about the Ratio (L1210 [2]) of the same substance?
A: Its Ratio is 118%.

Q: And the T-C [3]?
A: Its T-C is 15.9 days.

Q: What about the Weight change (L1210 [4]) of the same substance?
A: The Weight change was 0.5 g.

Q: And the MLS (Mus musculus [5])?
A: The MLS was 9.5 days.

Q: And the Survivors (L1210 [6])?
A: The Survivors was 1.

Q: What about the T/C (Mus musculus [7]) of the same substance?
A: The T/C was 123%.

Q: And the Survivors (Mus musculus [8])?
A: The Survivors was 0.

Q: And the MLS (L1210 [9])?
A: Its MLS is 19.5 days.

Q: And the Log net cell kill (M5076)?
A: Its Log net cell kill is 0.8.

Q: And the Weight change (L1210 [10])?
A: Its Weight change is 1 g.

Q: And the Survivors (L1210 [11])?
A: Its Survivors is 0.

Q: What about the MLS (Mus musculus [12]) of the same substance?
A: The MLS was 18 days.

Q: What about the Ratio (L1210 [13]) of the same substance?
A: Its Ratio is 184%.

Q: And the Survivors (Mus musculus [14])?
A: Its Survivors is 3.

Q: [Pt(cis-1,4-dach)CL2] was tested. Which MLS (L1210 [15]) did it give?
A: Its MLS is 15.7 days.

Q: What about the 60-day survivors (L1210 [16]) of the same substance?
A: The 60-day survivors was 0.

Q: And the Log net cell kill (Mus musculus [17])?
A: The Log net cell kill was -0.5.

Q: What about the MLS (Mus musculus [18]) of the same substance?
A: Its MLS is 25.8 days.

Q: What about the Survivors (Mus musculus [19]) of the same substance?
A: The Survivors was 0.

Q: And the 60-day survivors (L1210 [20])?
A: Its 60-day survivors is 1.

Q: What about the Weight change (Mus musculus [21]) of the same substance?
A: Its Weight change is -6 g.

Q: And the MLS (L1210 [22])?
A: Its MLS is 21.5 days.

Q: And the Weight change (L1210 [23])?
A: Its Weight change is -4.3 g.

Q: And the Weight change (L1210 [24])?
A: The Weight change was 1.9 g.

Q: What about the MLS (Mus musculus [25]) of the same substance?
A: Its MLS is 26 days.

Q: What about the MLS (L1210 [26]) of the same substance?
A: The MLS was 15 days.

Q: What about the Ratio (L1210 [27]) of the same substance?
A: The Ratio was 154%.

Q: And the Weight change (L1210 [28])?
A: The Weight change was 0.9 g.

Q: And the 60-day survivors (L1210 [29])?
A: The 60-day survivors was 0.

Q: What about the Weight change (L1210 [30]) of the same substance?
A: The Weight change was -1.9 g.

Q: What about the T/C (Mus musculus [31]) of the same substance?
A: The T/C was 234%.

Q: And the MLS (L1210 [32])?
A: Its MLS is 22.5 days.

Q: What about the 60-day survivors (L1210 [33]) of the same substance?
A: The 60-day survivors was 1.

Q: And the Weight change (L1210 [34])?
A: The Weight change was 1.9 g.
